Assay results from ChEMBL document CHEMBL3421533, “The Discovery of Orally Bioavailable Tyrosine Threonine Kinase (TTK) Inhibitors: 3-(4-(heterocyclyl)phenyl)-1H-indazole-5-carboxamides as Anticancer Agents” (J Med Chem, 2015).

Legend:
[1] = target: Aurora kinase B/Inner centromere protein (Homo sapiens, UniProt Q96GD4); assay: Inhibition of AURKB/INCENP (unknown origin) preincubated for 15 mins prior to ATP addition by FRET-based homogenous assay; assay type: protein-complex assay
Procedure, shortened: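 The enzyme was AURKB/INCENP in a FRET-based homogeneous assay run to kit specifications, with ATP at 128 μM. […] Each IC50 came from a single determination, reported with its standard fitting error.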

MDA-MB-468 = assay: Cytotoxicity against human MDA-MB-468 cells after 5 days by sulforhodamine B assay; assay type: functional
Procedure, shortened: (§1)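 Cancer lines were seeded at 800–6000 cells per well according to growth rate, 24 h before compound overlay. After culture, cells were fixed in situ and stained with sulforhodamine B. GI50 values were derived by curve fitting.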

[2] = target: T1, Dual specificity protein kinase TTK (Homo sapiens, UniProt P33981); assay: Inhibition of amino terminal GST-fused full length human TTK using His6-SUMO-TTK-N as substrate preincubated for 15 mins prior to ATP addition by indirect ELISA detection system
T1 sequence (P33981 whole entry): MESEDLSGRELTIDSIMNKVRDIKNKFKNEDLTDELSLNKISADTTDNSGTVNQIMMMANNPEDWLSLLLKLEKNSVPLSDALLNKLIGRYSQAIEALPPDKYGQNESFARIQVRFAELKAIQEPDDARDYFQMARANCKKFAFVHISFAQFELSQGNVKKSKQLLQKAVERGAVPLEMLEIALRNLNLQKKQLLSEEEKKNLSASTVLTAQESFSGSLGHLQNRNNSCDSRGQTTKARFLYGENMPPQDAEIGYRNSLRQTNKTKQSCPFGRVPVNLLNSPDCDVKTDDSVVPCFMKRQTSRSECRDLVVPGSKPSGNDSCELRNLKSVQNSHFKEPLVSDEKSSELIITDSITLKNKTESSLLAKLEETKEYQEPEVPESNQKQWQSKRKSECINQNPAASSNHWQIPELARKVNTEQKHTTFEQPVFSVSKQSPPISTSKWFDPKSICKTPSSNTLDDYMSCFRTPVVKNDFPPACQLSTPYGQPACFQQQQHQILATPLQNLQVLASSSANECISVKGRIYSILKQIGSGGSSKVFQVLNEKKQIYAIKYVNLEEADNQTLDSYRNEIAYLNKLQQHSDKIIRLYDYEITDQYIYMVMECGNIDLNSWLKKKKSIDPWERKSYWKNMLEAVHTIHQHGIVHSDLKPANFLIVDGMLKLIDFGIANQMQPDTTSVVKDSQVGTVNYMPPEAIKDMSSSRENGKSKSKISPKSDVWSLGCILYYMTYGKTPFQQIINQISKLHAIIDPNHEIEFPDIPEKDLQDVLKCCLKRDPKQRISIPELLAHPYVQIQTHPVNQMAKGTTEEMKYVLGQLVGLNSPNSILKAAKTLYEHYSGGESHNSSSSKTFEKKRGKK

[3] = Cytotoxicity against human HCT116 cells after 5 days by sulforhodamine B assay; assay type: functional, HCT-116; procedure, shortened: as §1
[4] = Cytotoxicity against human OVCAR3 cells after 5 days by sulforhodamine B assay; assay type: functional, OVCAR-3
[5] = Half life in rat liver microsomes at 1 uM by LC-MS analysis; assay type: ADME; settings: liver microsomes
[6] = Half life in mouse liver microsomes at 1 uM by LC-MS analysis; assay type: ADME; settings: liver microsomes
Cytochrome P450 3A4 = Cytochrome P450 3A4 (Homo sapiens, UniProt P08684); assay: Inhibition of human CYP3A4 using BFC as substrate preincubated for 10 mins followed by enzyme/substrate addition measured after 30 mins by fluorescence assay; assay type: ADME
Chain of Cytochrome P450 3A4 (P08684 whole entry, the tested form may be a part): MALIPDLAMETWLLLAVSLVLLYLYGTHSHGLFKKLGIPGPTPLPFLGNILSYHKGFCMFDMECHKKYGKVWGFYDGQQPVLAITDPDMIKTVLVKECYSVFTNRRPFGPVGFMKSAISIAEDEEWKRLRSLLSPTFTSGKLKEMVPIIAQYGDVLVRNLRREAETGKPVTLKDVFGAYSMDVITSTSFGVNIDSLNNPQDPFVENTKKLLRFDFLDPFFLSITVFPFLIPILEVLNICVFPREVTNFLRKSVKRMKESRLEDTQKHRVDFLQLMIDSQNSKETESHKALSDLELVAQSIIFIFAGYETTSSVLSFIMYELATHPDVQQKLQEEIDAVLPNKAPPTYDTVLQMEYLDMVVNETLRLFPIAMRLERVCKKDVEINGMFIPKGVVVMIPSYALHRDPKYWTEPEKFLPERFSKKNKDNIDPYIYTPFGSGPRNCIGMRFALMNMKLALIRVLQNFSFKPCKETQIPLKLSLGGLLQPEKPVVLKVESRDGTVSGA

Homo sapiens = species on record: Homo sapiens; assay: Selectivity ratio of IC50 for AURKB/INCENP (unknown origin) to IC50 for amino terminal GST-fused full length human TTK
[7] = Homo sapiens, MDA-MB-468, 120 h

Chain of Aurora kinase B/Inner centromere protein (Q96GD4 whole entry): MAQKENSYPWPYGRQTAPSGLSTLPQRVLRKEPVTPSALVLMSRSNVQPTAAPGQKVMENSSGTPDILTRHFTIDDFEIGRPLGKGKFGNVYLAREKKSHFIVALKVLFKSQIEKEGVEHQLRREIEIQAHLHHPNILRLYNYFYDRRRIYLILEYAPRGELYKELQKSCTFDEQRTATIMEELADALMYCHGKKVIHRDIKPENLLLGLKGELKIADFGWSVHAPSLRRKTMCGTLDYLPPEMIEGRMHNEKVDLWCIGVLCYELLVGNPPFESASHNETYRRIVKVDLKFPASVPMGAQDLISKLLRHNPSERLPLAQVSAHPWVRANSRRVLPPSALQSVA
Chain of Aurora kinase B/Inner centromere protein (Q9NQS7 whole entry, further chain): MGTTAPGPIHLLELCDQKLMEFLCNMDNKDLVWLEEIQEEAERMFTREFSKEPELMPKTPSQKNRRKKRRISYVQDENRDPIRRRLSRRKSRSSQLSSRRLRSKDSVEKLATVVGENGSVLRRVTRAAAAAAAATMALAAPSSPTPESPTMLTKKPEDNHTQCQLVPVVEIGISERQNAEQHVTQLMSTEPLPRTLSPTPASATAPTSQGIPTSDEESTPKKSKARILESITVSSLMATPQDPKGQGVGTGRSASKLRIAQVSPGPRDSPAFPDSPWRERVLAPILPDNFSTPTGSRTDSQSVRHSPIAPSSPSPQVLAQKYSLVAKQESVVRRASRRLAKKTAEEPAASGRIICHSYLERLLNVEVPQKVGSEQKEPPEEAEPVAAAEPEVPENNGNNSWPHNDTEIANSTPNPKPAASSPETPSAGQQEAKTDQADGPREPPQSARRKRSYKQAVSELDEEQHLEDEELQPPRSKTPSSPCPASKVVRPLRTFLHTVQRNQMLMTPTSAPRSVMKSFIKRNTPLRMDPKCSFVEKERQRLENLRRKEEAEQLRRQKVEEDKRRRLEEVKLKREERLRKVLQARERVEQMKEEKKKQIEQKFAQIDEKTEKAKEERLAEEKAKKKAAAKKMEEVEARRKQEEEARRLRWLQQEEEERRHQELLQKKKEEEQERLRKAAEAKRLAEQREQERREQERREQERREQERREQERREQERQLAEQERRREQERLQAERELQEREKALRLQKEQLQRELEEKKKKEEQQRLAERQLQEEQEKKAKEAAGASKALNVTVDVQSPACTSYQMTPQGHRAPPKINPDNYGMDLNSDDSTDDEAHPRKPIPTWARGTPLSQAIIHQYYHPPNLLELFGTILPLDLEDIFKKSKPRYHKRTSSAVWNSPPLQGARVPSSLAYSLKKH

SMILES | IC50 [1] [nM] | GI50 (MDA-MB-468; [7]) [nM] | IC50 [2] [nM] | GI50 ([3]; Homo sapiens, HCT-116, 120 h) [nM] | other results
NS(=O)(=O)c1cccc(-c2n[nH]c3ccc(C(=O)NC(c4ccccc4)C4CC4)cc23)c1 (configuration not stated) | 5000 | – | – | – | –
CC[C@@H](NC(=O)c1ccc2[nH]nc(-c3ccc(OC4CCN(C)CC4)cc3)c2c1)c1ccccc1Cl | 38 | – | – | – | –
O=C(NCC1(N2CCOCC2)CCCCC1)c1ccc2[nH]nc(-c3ccc(N4CCC(O)CC4)cc3)c2c1 | – | 210 | 230 | 48 | –
O=C(NCC1(N2CCOCC2)CCCCC1)c1ccc2[nH]nc(-c3ccc(N4CC5CCC(C4)O5)cc3)c2c1 | – | 650 | 18 | 150 | GI50 ([4]; Homo sapiens, OVCAR-3, 120 h): 690 nM
O=C(NCC1(N2CCOCC2)CCCCC1)c1ccc2[nH]nc(-c3ccc(N4C5CCC4COC5)cc3)c2c1 | 800 | 25 | 1.1 | 1 | half-life at 1 µM [5]: 9.6 min; half-life at 1 µM [6]: 2.7 min; GI50 ([4]; Homo sapiens, OVCAR-3, 120 h): 17 nM
O=C(N[C@H](c1ccccc1F)C1CC1)c1ccc2[nH]nc(-c3ccc(N4C5CCC4COC5)cc3)c2c1 | 470 | – | – | – | –
O=C(N[C@@H](c1ccccc1F)C1CC1)c1ccc2[nH]nc(-c3ccc(N4C5CCC4COC5)cc3)c2c1 | 980 | – | – | – | IC50 (Cytochrome P450 3A4): 240 nM
CC(C)[C@H](NC(=O)c1ccc2[nH]nc(-c3ccc(N4C5CCC4COC5)cc3)c2c1)c1ccccc1Cl | 1900 | – | – | – | IC50 (Cytochrome P450 3A4): 60 nM
O=C(N[C@H](c1ccccn1)C1CC1)c1ccc2[nH]nc(-c3ccc(N4C5CCC4COC5)cc3)c2c1 | 360 | 15 | 1.4 | 2 | half-life at 1 µM [5]: > 60 min; half-life at 1 µM [6]: > 60 min; GI50 ([4]; Homo sapiens, OVCAR-3, 120 h): 18 nM
O=C(N[C@@H](c1ccccn1)C1CCCC1)c1ccc2[nH]nc(-c3ccc(N4C5CCC4COC5)cc3)c2c1 | 1400 | – | – | – | IC50 (Cytochrome P450 3A4): 360 nM
O=C(N[C@H](c1ccccn1)C1CCCC1)c1ccc2[nH]nc(-c3ccc(N4C5CCCC4COC5)cc3)c2c1 | 2800 | 180 | 8.3 | 25 | half-life at 1 µM [6]: 50 min; GI50 ([4]; Homo sapiens, OVCAR-3, 120 h): 200 nM
O=C(N[C@@H](c1ncccn1)C1CCCC1)c1ccc2[nH]nc(-c3ccc(N4[C@H]5CC[C@H]4CC(O)C5)cc3)c2c1 (some centres not stated) | 850 | 150 | 3.9 | 20 | half-life at 1 µM [6]: > 60 min; GI50 ([4]; Homo sapiens, OVCAR-3, 120 h): 160 nM
CC(C)C[C@H](NC(=O)c1ccc2[nH]nc(-c3ccc(N4[C@H]5CC[C@H]4CC(O)C5)cc3)c2c1)c1ccccn1 (some centres not stated) | 1500 | 17 | 1.7 | 2 | half-life at 1 µM [5]: 48 min; half-life at 1 µM [6]: > 60 min; GI50 ([4]; Homo sapiens, OVCAR-3, 120 h): 140 nM
CC(C)C[C@@H](NC(=O)c1ccc2[nH]nc(-c3ccc(N4[C@H]5CC[C@H]4CC(O)C5)cc3)c2c1)c1ccccn1 (some centres not stated) | 1600 | 26 | 2.7 | 5 | half-life at 1 µM [5]: 25 min; half-life at 1 µM [6]: > 60 min; GI50 ([4]; Homo sapiens, OVCAR-3, 120 h): 82 nM
CC(C)C[C@H](NC(=O)c1ccc2[nH]nc(-c3ccc(N4[C@H]5CCC[C@H]4CC(O)C5)cc3)c2c1)c1ccccn1 (some centres not stated) | 980 | 450 | 14 | 150 | Ratio IC50 (Homo sapiens): > 100; GI50 ([4]; Homo sapiens, OVCAR-3, 120 h): 730 nM
CC(C)C[C@H](NC(=O)c1ccc2[nH]nc(-c3ccc(N4[C@H]5COC[C@H]4CC(O)C5)cc3)c2c1)c1ccccn1 (mixture of isomers) | 230 | – | – | – | –
CN1CCN(c2ccc(-c3n[nH]c4ccc(NC(=O)C(c5ccsc5)N5CCCC5)cc34)cc2S(C)(=O)=O)CC1 (racemic) | – | 900 | 18 | 280 | –
O=C(NC(c1ccccc1)C1CC1)c1ccc2[nH]nc(-c3cccc(N4CCOCC4)c3)c2c1 (racemic) | – | 7800 | 340 | 5600 | –
CN1CCC(Oc2ccc(-c3n[nH]c4ccc(C(=O)NC(c5ccccc5)C5CC5)cc34)cc2)CC1 (racemic) | 57 | – | – | – | –
CN1CCC(Oc2ccc(-c3n[nH]c4ccc(NC(=O)C(c5ccccn5)C5CCCC5)cc34)cc2)CC1 (racemic) | 71 | – | – | – | –
CN1CCC(Oc2ccc(-c3n[nH]c4ccc(C(=O)NC(c5ccccn5)C5CCCC5)cc34)cc2)CC1 (racemic) | 180 | – | – | – | –
O=CN1CCC(Oc2ccc(-c3n[nH]c4ccc(C(=O)NC(c5ccccc5)C5CC5)cc34)cc2)CC1 (racemic) | – | 360 | 16 | 130 | IC50 (Cytochrome P450 3A4): 1500 nM
O=CN1CCC(Oc2ccc(-c3n[nH]c4ccc(C(=O)NC(c5ccccn5)C5CC5)cc34)cc2)CC1 (racemic) | 95 | 260 | 9.4 | 35 | IC50 (Cytochrome P450 3A4): 1500 nM
CN1[C@@H]2CC[C@H]1C[C@@H](Oc1ccc(-c3n[nH]c4ccc(C(=O)NC(c5ccccc5)C5CC5)cc34)cc1)C2 (mixture of isomers) | 93 | 130 | 2.8 | 30 | IC50 (Cytochrome P450 3A4): 2400 nM
CN1[C@@H]2CC[C@H]1C[C@H](Oc1ccc(-c3n[nH]c4ccc(C(=O)NC(c5ccccc5)C5CC5)cc34)cc1)C2 (mixture of isomers) | – | 160 | 7.3 | 33 | –
O=C(N[C@H](c1ccccn1)C1CCCC1)c1ccc2[nH]nc(-c3ccc(N4[C@H]5CC[C@H]4CC(O)C5)cc3)c2c1 (stereo in doubt; 76) | – | – | – | – | Ratio IC50 (Homo sapiens): > 100
O=C(N[C@@H](c1ccccn1)C1CC1)c1ccc2[nH]nc(-c3ccc(N4[C@H]5CC[C@H]4CC(O)C5)cc3)c2c1 (stereo in doubt; 87) | 1700 | – | 2.7 | – | IC50 (Cytochrome P450 3A4): 1400 nM; GI50 (MDA-MB-468): 210 nM; GI50 [4]: 310 nM; GI50 [3]: 48 nM
O=C(N[C@H](c1ccccn1)C1CCCC1)c1ccc2[nH]nc(-c3ccc(N4[C@H]5CC[C@H]4CC(O)C5)cc3)c2c1 (stereo in doubt; 88) | – | – | – | – | Ratio IC50 (Homo sapiens): > 100
